Measured values: ChEMBL document CHEMBL3400112, “Design, syntheses, and pharmacological characterization of 17-cyclopropylmethyl-3,14β-dihydroxy-4,5α-epoxy-6α-(isoquinoline-3'-carboxamido)morphinan analogues as opioid receptor ligands” (Bioorg Med Chem, 2015)
The source made the active and inactive calls. The rule behind the calls is not given here.

Key:
Mu-type opioid receptor [1] = target: T1, Mu-type opioid receptor (Mus musculus, UniProt P42866); assay: Displacement of [3H]naloxane from mouse MOR expressed in CHO cells after […]; format: cell-based
[2] = target: T2, Kappa-type opioid receptor (Mus musculus, UniProt P33534); assay: Displacement of [3H]diprenorphine from mouse KOR expressed in CHO cells after […]; format: cell-based
[3] = target: T3, Delta-type opioid receptor (Mus musculus, UniProt P32300); assay: Displacement of [3H]naltrindole from mouse DOR expressed in CHO cells after […]; format: cell-based
Mus musculus [4] = species: Mus musculus; assay: Selectivity ratio of Ki for mouse DOR to Ki for mouse MOR
Mus musculus [5] = species: Mus musculus; assay: Selectivity ratio of Ki for mouse KOR to Ki for mouse MOR
Mu-type opioid receptor [6] = target: T1, Mu-type opioid receptor; assay: Stimulation of mouse MOR expressed in CHO cells after […] by [35S]GTPgammaS binding assay; format: functional, cell-based
[7] = target: Mu-type opioid receptor (Mus musculus) (UniProt P42866); assay: Stimulation of mouse MOR expressed in CHO cells after […] by [35S]GTPgammaS binding assay relative to DAMGO; format: functional, cell-based
Mus musculus [8] = assay: Antinociceptive activity in Swiss-Webster mouse at 10 mg/kg, sc after 20 mins by warm water tail-flick test relative to control; format: functional; settings: route subcutaneous
Mus musculus [9] = assay: Antinociceptive activity in sc dosed Swiss-Webster mouse after 20 mins by warm water tail-flick test relative to control; format: functional
[10] = target: T2, Kappa-type opioid receptor; assay: Partial agonist activity at mouse KOR expressed in CHO cells after […] by [35S]GTPgammaS binding assay; format: functional, cell-based
[11] = target: T3, Delta-type opioid receptor; assay: Agonist activity at mouse DOR expressed in CHO cells after […] by [35S]GTPgammaS binding assay; format: functional, cell-based
[12] = target: Delta-type opioid receptor (Mus musculus) (UniProt P32300); assay: Agonist activity at mouse DOR expressed in CHO cells after […] by [35S]GTPgammaS binding assay relative to SNC80; format: functional, cell-based
Mu-type opioid receptor [13] = target: T4, Mu-type opioid receptor (Homo sapiens, UniProt P35372); assay: Agonist activity at human MOR expressed in CHO cells assessed as increase in intracellular Ca2+ level after 30 mins by microplate reader analysis; format: functional, cell-based
Summary of the method: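 Gαqi5-transfected hMOR-CHO cells (DMEM/F12, 10% FBS, hygromycin B, 37 °C/5% CO2), plated 4 h post-transfection, grown 24 h, loaded 30 min with Fluo-4 AM plus probenecid in HBSS:HEPES. Test agent at varying concentrations in triplicate added after 15 s of reading. Fluorescence 494/516 nm over 120 s; at least three independent experiments.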

Mu-type opioid receptor [14] = target: T4, Mu-type opioid receptor; assay: Antagonist activity at human MOR expressed in CHO cells assessed as inhibition of DAMGO-induced increase in intracellular Ca2+ level incubated for 15 mins prior to DAMGO addition by microplate reader analysis; format: functional, cell-based
Mus musculus [15] = assay: Reversal of morphine-induced antinociceptive activity in Swiss-Webster mouse at 1 mg/kg, sc administered 5 mins prior to morphine challenge measured after 20 mins by warm water tail-flick test relative to control; format: functional
Mus musculus [16] = assay: Reversal of morphine-induced antinociceptive activity in sc dosed Swiss-Webster mouse administered 5 mins prior to morphine challenge measured after 20 mins by warm water tail-flick test relative to control; format: functional
[17] = target: T2, Kappa-type opioid receptor; assay: Agonist activity at mouse KOR expressed in CHO cells after […] by [35S]GTPgammaS binding assay; format: functional, cell-based
[18] = target: Kappa-type opioid receptor (Mus musculus) (UniProt P33534); assay: Agonist activity at mouse KOR expressed in CHO cells after […] by [35S]GTPgammaS binding assay relative to (+/-)-trans-U50488; format: functional, cell-based
Mus musculus [19] = species: Mus musculus; assay: Selectivity ratio of EC50 for mouse KOR to EC50 for mouse MOR
Mus musculus [20] = species: Mus musculus; assay: Selectivity ratio of EC50 for mouse DOR to EC50 for mouse MOR
[21] = target: Delta-type opioid receptor (Mus musculus) (UniProt P32300); assay: Agonist activity at mouse DOR expressed in CHO cells after […] by [35S]GTPgammaS binding assay relative to naltrexone; format: functional, cell-based
Mus musculus [22] = assay: Reversal of morphine-induced antinociceptive activity in Swiss-Webster mouse assessed as escape jumps at 30 to 100 mg/kg, sc measured after 3 mins up to 20 mins; format: functional, organism-based
Summary of the method: (§1)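 After 72 h and 30 min habituation in an observation chamber, withdrawal was precipitated by s.c. test agent. Escape jumps and wet-dog shakes counted over 20 min, starting within 3 min of dosing; at least six mice per dose.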

Mus musculus [23] = assay: Reversal of morphine-induced antinociceptive activity in Swiss-Webster mouse assessed as wet-dog shakes at 30 to 100 mg/kg, sc measured after 3 mins up to 20 mins; format: functional, organism-based; summary of the method: as §1
Mus musculus [24] = assay: Induction of escape jumps in Swiss-Webster mouse at 30 mg/kg, sc measured after 3 mins up to 20 mins; format: organism-based; set-up: dose 30 mg/kg, route subcutaneous; settings: in vivo; summary of the method: as §1
Mus musculus [25] = assay: Induction of wet-dog shakes in Swiss-Webster mouse at 30 mg/kg, sc measured after 3 mins up to 20 mins; format: organism-based; set-up: dose 30 mg/kg, route subcutaneous; settings: in vivo; summary of the method: as §1

T3 sequence (P32300 whole entry): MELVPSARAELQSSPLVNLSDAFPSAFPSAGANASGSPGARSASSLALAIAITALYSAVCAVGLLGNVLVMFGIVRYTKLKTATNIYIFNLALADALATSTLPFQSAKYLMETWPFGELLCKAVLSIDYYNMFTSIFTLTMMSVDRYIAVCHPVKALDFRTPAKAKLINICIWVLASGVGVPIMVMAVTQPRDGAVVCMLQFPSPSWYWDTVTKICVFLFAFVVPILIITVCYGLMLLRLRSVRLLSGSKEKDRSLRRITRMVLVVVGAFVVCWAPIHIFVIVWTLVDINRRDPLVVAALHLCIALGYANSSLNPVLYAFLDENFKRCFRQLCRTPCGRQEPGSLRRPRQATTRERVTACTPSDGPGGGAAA
Sequence of Delta-type opioid receptor (Mus musculus) (P32300 whole entry): as above
T1 sequence (P42866 whole entry): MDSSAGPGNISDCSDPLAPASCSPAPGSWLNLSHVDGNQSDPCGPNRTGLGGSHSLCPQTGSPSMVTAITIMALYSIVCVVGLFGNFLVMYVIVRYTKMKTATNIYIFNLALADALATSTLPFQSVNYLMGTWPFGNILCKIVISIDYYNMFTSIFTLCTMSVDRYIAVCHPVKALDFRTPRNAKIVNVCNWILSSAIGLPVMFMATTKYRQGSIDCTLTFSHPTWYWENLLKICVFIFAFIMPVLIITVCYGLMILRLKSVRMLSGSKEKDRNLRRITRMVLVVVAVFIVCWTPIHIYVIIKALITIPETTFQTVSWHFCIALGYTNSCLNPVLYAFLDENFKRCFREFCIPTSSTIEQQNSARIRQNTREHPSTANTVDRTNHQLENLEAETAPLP
Sequence of Mu-type opioid receptor (Mus musculus) (P42866 whole entry): as above
T4 sequence (P35372 whole entry): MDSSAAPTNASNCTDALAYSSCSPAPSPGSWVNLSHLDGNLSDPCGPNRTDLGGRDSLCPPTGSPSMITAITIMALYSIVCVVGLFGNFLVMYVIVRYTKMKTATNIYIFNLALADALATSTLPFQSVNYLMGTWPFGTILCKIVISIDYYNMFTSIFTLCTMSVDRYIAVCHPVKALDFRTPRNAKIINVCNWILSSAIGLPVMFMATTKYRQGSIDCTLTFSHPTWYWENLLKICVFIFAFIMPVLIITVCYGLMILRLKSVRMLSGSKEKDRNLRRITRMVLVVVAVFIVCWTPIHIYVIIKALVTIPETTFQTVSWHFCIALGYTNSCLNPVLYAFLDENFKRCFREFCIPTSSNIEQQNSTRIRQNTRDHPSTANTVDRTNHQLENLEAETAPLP
T2 sequence (P33534 whole entry): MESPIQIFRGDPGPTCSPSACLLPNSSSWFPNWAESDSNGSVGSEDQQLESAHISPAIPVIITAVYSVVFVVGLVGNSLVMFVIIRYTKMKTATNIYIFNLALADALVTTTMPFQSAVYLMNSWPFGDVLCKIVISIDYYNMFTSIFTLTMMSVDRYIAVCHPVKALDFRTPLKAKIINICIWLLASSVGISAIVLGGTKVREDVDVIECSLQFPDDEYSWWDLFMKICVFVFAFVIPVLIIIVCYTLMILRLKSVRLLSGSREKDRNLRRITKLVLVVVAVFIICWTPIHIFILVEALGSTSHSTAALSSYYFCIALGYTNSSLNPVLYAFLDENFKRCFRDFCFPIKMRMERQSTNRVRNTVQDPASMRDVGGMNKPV
Sequence of Kappa-type opioid receptor (Mus musculus) (P33534 whole entry): as above

| Structure (SMILES) | Ki (Mu-type opioid receptor [1]) [nM] | Ki [2] [nM] | Ki [3] [nM] | Ratio Ki (Mus musculus [4]) | Ratio Ki (Mus musculus [5]) | EC50 (Mu-type opioid receptor [6]) [nM] | Emax [7] [%] | further results |
| --- | --- | --- | --- | --- | --- | --- | --- | --- |
| COc1cc2cnc(C(=O)N[C@H]3CC[C@@]4(O)[C@H]5Cc6ccc(O)c7c6[C@@]4(CCN5CC4CC4)[C@H]3O7)cc2cc1OC | 13.4 | 61 | 69.2 | 4.6 | 5.2 | 85.2 | 14 |  |
| CN(C)c1ccc2c(c1)CN(C)C(C(=O)N[C@H]1CC[C@@]3(O)[C@H]4Cc5ccc(O)c6c5[C@@]3(CCN4CC3CC3)[C@H]1O6)C2 (some centres not stated) | 1.79 | 4.91 | 4.5 | 2.7 | 2.5 | 11.4 | 26.2 |  |
| Cc1nc(C(=O)N[C@H]2CC[C@@]3(O)[C@H]4Cc5ccc(O)c6c5[C@@]3(CCN4CC3CC3)[C@H]2O6)cc2ccccc12 |  |  |  |  |  |  |  | MPE (Mus musculus [8]): <20% |
| COc1c(C(=O)N[C@H]2CC[C@@]3(O)[C@H]4Cc5ccc(O)c6c5[C@@]3(CCN4CC3CC3)[C@H]2O6)nc(Cl)c2ccccc12 |  |  |  |  |  |  |  | ED50 (Mus musculus [9]): 0.73 mg/kg; EC50 [10]: 26.4 nM; EC50 [11]: 32.6 nM; Emax [12]: 54.8%; Activity (Mu-type opioid receptor [13]): inactive; IC50 (Mu-type opioid receptor [14]): 23.7 nM; inhibition (Mu-type opioid receptor [14]): Dose-dependent effect |
| O=C(CNC(=O)c1cc2ccccc2cn1)N[C@H]1CC[C@@]2(O)[C@H]3Cc4ccc(O)c5c4[C@@]2(CCN3CC2CC2)[C@H]1O5 |  |  |  | 0.2 | 3.4 |  |  |  |
| CN(C)c1ccc2cc(C(=O)N[C@H]3CC[C@@]4(O)[C@H]5Cc6ccc(O)c7c6[C@@]4(CCN5CC4CC4)[C@H]3O7)ncc2c1 | 4.4 | 88 | 68.6 | 20 | 16 | 4.7 | 6.32 | Activity (Mus musculus [15]): inactive |
| O=C(N[C@H]1CC[C@@]2(O)[C@H]3Cc4ccc(O)c5c4[C@@]2(CCN3CC2CC2)[C@H]1O5)c1cc2ccccc2cn1 |  |  |  |  |  |  |  | AD50 (Mus musculus [16]): 0.45 mg/kg; EC50 [17]: 10.9 nM; Emax [18]: 13.1%; EC50 [11]: 98.6 nM; Emax [12]: 53.5% |
| O=C(Cc1cc2ccccc2cn1)N[C@H]1CC[C@@]2(O)[C@H]3Cc4ccc(O)c5c4[C@@]2(CCN3CC2CC2)[C@H]1O5 |  |  |  | 0.9 | 10 |  |  |  |
| O=C(N[C@H]1CC[C@@]2(O)[C@H]3Cc4ccc(O)c5c4[C@@]2(CCN3CC2CC2)[C@H]1O5)c1ncc2ccccc2c1O |  |  |  |  |  |  |  | MPE (Mus musculus [8]): <20% |
| O=C(N[C@H]1CC[C@@]2(O)[C@H]3Cc4ccc(O)c5c4[C@@]2(CCN3CC2CC2)[C@H]1O5)c1nc(Cl)c2ccccc2c1O |  |  |  | 25 | 24 |  |  |  |
| CN1Cc2ccccc2C[C@H]1C(=O)N[C@H]1CC[C@@]2(O)[C@H]3Cc4ccc(O)c5c4[C@@]2(CCN3CC2CC2)[C@H]1O5 |  |  |  | 2.3 | 3.2 |  |  |  |
| N#Cc1nc(C(=O)N[C@H]2CC[C@@]3(O)[C@H]4Cc5ccc(O)c6c5[C@@]3(CCN4CC3CC3)[C@H]2O6)cc2ccccc12 |  |  |  | 10 | 131 |  |  | MPE (Mus musculus [8]): 56.9% |
| O=C(CCc1cc2ccccc2cn1)N[C@H]1CC[C@@]2(O)[C@H]3Cc4ccc(O)c5c4[C@@]2(CCN3CC2CC2)[C@H]1O5 |  |  |  | 2.4 | 12 |  |  |  |
| O=C(N[C@H]1CC[C@@]2(O)[C@H]3Cc4ccc(O)c5c4[C@@]2(CCN3CC2CC2)[C@H]1O5)c1ncc2ccccc2n1 |  |  |  | 4.6 | 71 |  |  |  |
| O=C(N[C@H]1CC[C@@]2(O)[C@H]3Cc4ccc(O)c5c4[C@@]2(CCN3CC2CC2)[C@H]1O5)c1cc2ccc([N+](=O)[O-])cc2cn1 | 3.6 | 16 | 55.3 | 4.5 | 16 | 42.7 | 13.4 | Activity (Mus musculus [15]): inactive |
| O=C(N[C@H]1CC[C@@]2(O)[C@H]3Cc4ccc(O)c5c4[C@@]2(CCN3CC2CC2)[C@H]1O5)c1cc2cc([N+](=O)[O-])ccc2cn1 | 5.7 | 27.9 | 94.7 | 4.9 | 16 | 31.5 | 12.5 | AD50 (Mus musculus [16]): 0.92 mg/kg; MPE (Mus musculus [15]; route subcutaneous): 8.9%; EC50 [17]: 62.6 nM; Emax [18]: 21.1%; EC50 [11]: 108 nM; Emax [12]: 67.7%; Ratio EC50 (Mus musculus [19]): 2; Ratio EC50 (Mus musculus [20]): 3.4; Ratio [21]: 10; Activity (Mu-type opioid receptor [13]): inactive; IC50 (Mu-type opioid receptor [14]): 2730 nM; inhibition (Mu-type opioid receptor [14]): Dose-dependent effect; Activity (Mus musculus [22]): inactive; Activity (Mus musculus [23]): inactive; Activity (Mus musculus [24]): Non-toxic; Activity (Mus musculus [25]): Non-toxic |
